Data: ChEMBL document CHEMBL1138032, “New 2',6'-dimethyl-L-tyrosine (Dmt) opioid peptidomimetics based on the Aba-Gly scaffold. Development of unique mu-opioid receptor ligands” (J Med Chem, 2006)
Square brackets hold non-standard residues; d marks the D form. Peptide text beside a SMILES is read from it. * marks the point of attachment. Dmt = Cc1cc(O)cc(C)c1C[C@H](N)C(=O)O; Tic = O=C(O)[C@@H]1Cc2ccccc2CN1; NHBn = c1ccc(CN*)cc1; NHPh = c1ccc(N*)cc1

Assays:
Mu-type opioid receptor = Mu-type opioid receptor (Cavia porcellus, UniProt P97266); test: Agonist activity at mu opioid receptor by guinea pig ileum assay; type: functional, tissue-based
Chain of Mu-type opioid receptor (P97266 whole entry): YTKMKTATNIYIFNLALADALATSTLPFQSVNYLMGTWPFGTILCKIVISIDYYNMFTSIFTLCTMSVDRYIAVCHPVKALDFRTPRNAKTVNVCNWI
In short: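 Myenteric plexus–longitudinal muscle from male guinea pig ileum was field-stimulated with supramaximal bipolar rectangular pulses. Agonism was read as inhibition of the electrically evoked twitch, referenced to dermorphin. IC50 came from dose-response curves over at least six experiments on fresh tissue.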

[1] = target: Opioid receptors; mu & delta (Homo sapiens) (UniProt P41143+P35372); test: Selectivity for delta opioid receptor over mu opioid receptor; type: protein assay
Chain of Opioid receptors; mu & delta (Homo sapiens) (P35372 whole entry, looked up): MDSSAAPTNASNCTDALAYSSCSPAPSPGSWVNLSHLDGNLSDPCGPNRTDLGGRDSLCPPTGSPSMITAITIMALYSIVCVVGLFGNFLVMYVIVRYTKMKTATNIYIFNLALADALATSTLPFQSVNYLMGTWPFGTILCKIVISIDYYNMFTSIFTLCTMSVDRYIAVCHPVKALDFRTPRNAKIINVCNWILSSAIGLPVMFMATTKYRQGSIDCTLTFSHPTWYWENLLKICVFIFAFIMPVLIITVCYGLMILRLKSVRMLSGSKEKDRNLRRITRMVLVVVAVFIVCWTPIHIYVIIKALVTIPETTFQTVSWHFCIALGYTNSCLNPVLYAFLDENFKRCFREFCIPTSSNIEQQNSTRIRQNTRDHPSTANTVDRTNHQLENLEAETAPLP
Chain of Opioid receptors; mu & delta (Homo sapiens) (P41143 whole entry, looked up): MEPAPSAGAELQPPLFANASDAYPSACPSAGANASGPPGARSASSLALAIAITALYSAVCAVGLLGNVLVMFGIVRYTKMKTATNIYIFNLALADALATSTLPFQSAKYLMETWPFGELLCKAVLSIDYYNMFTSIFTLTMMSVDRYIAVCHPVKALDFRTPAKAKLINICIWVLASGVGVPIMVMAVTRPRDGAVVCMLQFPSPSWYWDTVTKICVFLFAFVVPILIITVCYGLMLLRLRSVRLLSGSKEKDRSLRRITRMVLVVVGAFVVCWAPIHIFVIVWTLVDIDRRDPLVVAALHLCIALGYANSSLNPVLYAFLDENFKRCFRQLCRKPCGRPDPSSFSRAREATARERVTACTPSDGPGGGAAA
In short: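 Non-specific binding was set with 2 μM unlabeled peptide. Five to eight peptide doses were run in duplicate, with independent repeats on different preparations. Samples were filtered on 0.1% polyethylenimine-soaked glass fiber filters and washed thrice with ice-cold buffered BSA. Ki was derived by Cheng–Prusoff.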

[2] = target: Delta-type opioid receptor (Mus musculus, UniProt P32300); test: (§1) Agonist activity at delta opioid receptor by mouse vas deferens assay; type: functional, tissue-based
Chain of Delta-type opioid receptor (P32300 whole entry): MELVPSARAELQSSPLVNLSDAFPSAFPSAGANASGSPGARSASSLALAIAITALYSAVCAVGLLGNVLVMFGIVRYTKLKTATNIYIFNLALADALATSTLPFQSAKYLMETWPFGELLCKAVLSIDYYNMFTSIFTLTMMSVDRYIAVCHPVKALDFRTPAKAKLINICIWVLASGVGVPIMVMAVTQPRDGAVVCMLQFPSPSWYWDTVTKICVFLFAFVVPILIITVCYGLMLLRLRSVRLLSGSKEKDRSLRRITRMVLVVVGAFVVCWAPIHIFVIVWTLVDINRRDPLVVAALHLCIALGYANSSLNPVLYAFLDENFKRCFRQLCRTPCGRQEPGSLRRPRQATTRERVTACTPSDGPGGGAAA
In short: (§2)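 Isolated mouse vas deferens was field-stimulated with supramaximal bipolar rectangular pulses. Agonism was read as inhibition of the electrically evoked twitch, referenced to deltorphin C. IC50 came from dose-response curves over at least six experiments on fresh tissue.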

[3] = target: Delta-type opioid receptor (Mus musculus) (UniProt P32300); test: as §1; type: functional, tissue-based; in short: as §2
Chain of Delta-type opioid receptor (Mus musculus) (P32300 whole entry): as above

[4] = target: Delta-type opioid receptor (Mus musculus) (UniProt P32300); test: Activity at delta opioid receptor by mouse vas deferens assay; type: functional, tissue-based; conditions: filed as partial agonist; in short: as §2

Compound	IC50 (Mu-type opioid receptor)	Selectivity ratio [1]	IC50 [2]	%max [3]	Activity [4]
Cc1cc(O)cc(C)c1C[C@H](N)C(=O)N1Cc2ccccc2C[C@H]1C(=O)NCC(=O)NCc1ccccc1 (H-[Dmt]-[Tic]-Gly-NHBn)	2.69 nM	5.3			
Cc1cc(O)cc(C)c1C[C@H](N)C(=O)N[C@H]1Cc2ccccc2CN(CC(=O)NCc2ccccc2)C1=O	51 nM		830 nM		
Cc1cc(O)cc(C)c1C[C@H](N)C(=O)N[C@H]1Cc2ccccc2CN(CC(=O)Nc2ccccc2)C1=O	95 nM		650 nM	40%	Partial agonist
Cc1cc(O)cc(C)c1C[C@H](N)C(=O)N[C@H]1Cc2ccccc2CN(Cc2nc3ccccc3[nH]2)C1=O	231 nM		2700 nM	40%	Partial agonist
Cc1cc(O)cc(C)c1C[C@H](N)C(=O)N1Cc2ccccc2C[C@H]1C(=O)NCC(=O)Nc1ccccc1 (H-[Dmt]-[Tic]-Gly-NHPh)	2.57 nM	3.6	3.02 nM		
